Laboratory results published in ChEMBL document CHEMBL5316295, “Systematic Design of Adenosine Analogs as Inhibitors of a Clostridioides difficile-Specific DNA Adenine Methyltransferase Required for Normal Sporulation and Persistence” (J Med Chem, 2023).
pKd: −log10 of the molar value. Calls of active or inactive are those of the source. No cut-off for these calls is given here.

Tested on: Caulobacter vibrioides
Test: Inhibition of Caulobacter vibrioides CcrM using 5'-CGA TTC AAA AAG TCC CAA G-3' and 3'-GCT AAG TTT TTC AGG GTT C-5' as substrate and SAM as cosubstrate at 10 uM incubated for 5 mins
Conditions: not given
In short: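 Conditions were enzyme 0.1 μM, DNA 5 μM, SAM 30 μM, inhibitor 10 μM, at ~22 °C in 50 mM Tris–HCl pH 7.5, 100 mM NaCl, 1 mM DTT, 0.25% DMSO, run 5 min. Substrate and SAM levels were above K_M.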

For `CC(C)(C)OC(=O)N1CCC(CCNc2ncnc3c2ncn3[C@@H]2O[C@H](CO)[C@@H](O)[C@H]2O)CC1`, which inhibition is on record?
Its inhibition is “inactive”.

Which inhibition does the source give for `OC[C@H]1O[C@@H](n2cnc3c(NCCCc4ccc(O)cc4)ncnc32)[C@H](O)[C@@H]1O` here?
The inhibition was “inactive”.

With `CC(C)(C)OC(=O)N1CCC(CCCNc2ncnc3c2ncn3[C@@H]2O[C@H](CO)[C@@H](O)[C@H]2O)CC1` as the molecule, how does the inhibition read?
Its inhibition is “inactive”.

Molecular target: not listed separately
Test: Binding affinity to Clostridioides difficile-specific DNA adenine methyltransferase by MicroCal PEAQ-ITC instrument analysis
Conditions: not given

With `CC(C)(C)OC(=O)N1CCC(CCNc2ncnc3c2ncn3[C@@H]2O[C@H](CO)[C@@H](O)[C@H]2O)CC1` as the molecule, how does the pKd read?
Its pKd is 6.85.

With `OC[C@H]1O[C@@H](n2cnc3c(NCCCc4ccc(O)cc4)ncnc32)[C@H](O)[C@@H]1O` as the molecule, how does the pKd read?
Its pKd is 6.64.

With `CC(C)(C)OC(=O)N1CCC(CCCNc2ncnc3c2ncn3[C@@H]2O[C@H](CO)[C@@H](O)[C@H]2O)CC1` as the molecule, how does the pKd read?
Its pKd is 6.85.

Molecular target: T1, Histone-lysine N-methyltransferase EHMT2 (Homo sapiens) (UniProt Q96KQ7)
T1 sequence (whole entry): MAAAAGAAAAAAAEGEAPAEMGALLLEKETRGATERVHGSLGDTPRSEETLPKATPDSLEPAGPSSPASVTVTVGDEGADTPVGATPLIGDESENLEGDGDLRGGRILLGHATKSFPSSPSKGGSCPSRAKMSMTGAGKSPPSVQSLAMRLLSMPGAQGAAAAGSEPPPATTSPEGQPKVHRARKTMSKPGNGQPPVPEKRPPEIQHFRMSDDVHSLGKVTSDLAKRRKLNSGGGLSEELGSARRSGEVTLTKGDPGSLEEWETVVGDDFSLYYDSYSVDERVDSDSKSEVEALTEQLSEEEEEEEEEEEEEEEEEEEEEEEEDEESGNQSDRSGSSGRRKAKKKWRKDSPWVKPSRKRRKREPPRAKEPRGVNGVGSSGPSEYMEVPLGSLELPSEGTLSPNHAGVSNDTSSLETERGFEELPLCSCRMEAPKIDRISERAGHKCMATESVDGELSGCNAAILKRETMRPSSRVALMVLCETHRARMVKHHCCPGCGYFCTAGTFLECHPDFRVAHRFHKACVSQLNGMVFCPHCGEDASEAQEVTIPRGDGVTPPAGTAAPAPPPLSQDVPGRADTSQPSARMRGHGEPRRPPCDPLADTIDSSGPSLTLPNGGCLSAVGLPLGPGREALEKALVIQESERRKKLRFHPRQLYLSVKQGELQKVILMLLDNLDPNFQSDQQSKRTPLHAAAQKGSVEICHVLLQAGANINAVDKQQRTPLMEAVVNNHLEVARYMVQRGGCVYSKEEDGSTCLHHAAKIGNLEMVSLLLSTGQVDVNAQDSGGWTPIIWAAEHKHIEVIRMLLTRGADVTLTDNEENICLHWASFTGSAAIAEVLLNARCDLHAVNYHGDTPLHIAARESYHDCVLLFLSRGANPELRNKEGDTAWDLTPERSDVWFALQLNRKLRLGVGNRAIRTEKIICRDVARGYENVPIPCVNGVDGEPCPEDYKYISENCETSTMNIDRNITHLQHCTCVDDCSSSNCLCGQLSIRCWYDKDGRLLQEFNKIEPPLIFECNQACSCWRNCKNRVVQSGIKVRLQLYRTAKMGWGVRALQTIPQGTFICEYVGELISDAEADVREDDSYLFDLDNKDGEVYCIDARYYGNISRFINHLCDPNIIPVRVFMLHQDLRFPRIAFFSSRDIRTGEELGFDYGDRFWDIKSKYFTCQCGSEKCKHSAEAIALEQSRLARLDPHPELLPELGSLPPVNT
Test: Inhibition of human G9a (913 to 1193 residues) expressed in Escherichia coli BL21 (DE3)-gold cells using histone H3 (1 to 21 residues) as substrate and 3H-SAM as cosubstrate at 10 uM pretreated with compound for 20 mins in presence of histone H3 (1 to 21 residues) followed by cosubstrate addition and measured after 1 hr
Conditions: time 80.0 min
In short: (§1)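 Enzymes (DOT1L 1 nM; EZH2, G9a, PRMT1 5 nM) mixed with substrate (0.05 mg/mL oligonucleosomes for DOT1L; 0.05 mg/mL core histone for EZH2; 5 μM H3 1–21 peptide for G9a; 5 μM H4 for PRMT1). Compound (10 μM) added for 20 min at room temperature, then 1 μM ³H-SAM for 1 h at 30 °C; filter-paper read-out. Triplicates, mean ± SD.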

Which inhibition does the source give for `CC(C)(C)OC(=O)N1CCC(CCNc2ncnc3c2ncn3[C@@H]2O[C@H](CO)[C@@H](O)[C@H]2O)CC1` here?
The inhibition was “inactive”.

Which inhibition does the source give for `OC[C@H]1O[C@@H](n2cnc3c(NCCCc4ccc(O)cc4)ncnc32)[C@H](O)[C@@H]1O` here?
The inhibition was “inactive”.

Which inhibition does the source give for `CC(C)(C)OC(=O)N1CCC(CCCNc2ncnc3c2ncn3[C@@H]2O[C@H](CO)[C@@H](O)[C@H]2O)CC1` here?
Its inhibition is “inactive”.

Molecular target: T2, RNA N(6)-adenosine-methyltransferase METTL16 (Homo sapiens) (UniProt Q86W50)
T2 sequence (whole entry): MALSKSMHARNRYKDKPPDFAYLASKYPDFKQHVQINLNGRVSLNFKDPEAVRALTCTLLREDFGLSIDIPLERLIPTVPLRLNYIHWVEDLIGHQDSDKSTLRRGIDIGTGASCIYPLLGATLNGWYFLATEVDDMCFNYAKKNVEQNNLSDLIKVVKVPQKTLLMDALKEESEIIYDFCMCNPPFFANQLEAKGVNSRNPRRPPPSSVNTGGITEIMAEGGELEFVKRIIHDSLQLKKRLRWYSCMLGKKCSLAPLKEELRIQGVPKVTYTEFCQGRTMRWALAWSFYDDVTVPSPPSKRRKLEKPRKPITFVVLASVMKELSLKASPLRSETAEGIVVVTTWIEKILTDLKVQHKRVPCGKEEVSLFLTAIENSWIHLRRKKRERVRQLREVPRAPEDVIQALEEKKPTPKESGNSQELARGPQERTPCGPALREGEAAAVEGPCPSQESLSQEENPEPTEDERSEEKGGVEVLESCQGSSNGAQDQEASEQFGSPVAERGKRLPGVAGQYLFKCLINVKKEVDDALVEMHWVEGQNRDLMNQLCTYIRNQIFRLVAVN
Test: Inhibition of human METTL16 using 5'-GGUUGGCGUAGGCUACAGAGAAGCCAACC-3' as substrate and SAM as cosubstrate at 10 uM incubated for 15 mins
Conditions: not given
In short: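 Under CamA buffer conditions (30 μM SAM) the assay ran 15 min with ssRNA hairpin substrate and 10 μM inhibitor. A separate condition used 0.4 μM enzyme, 5 μM RNA, 160 μM SAM in 20 mM Tris–HCl pH 8.0, 400 mM NaCl, 1 mM DTT, 0.25% DMSO for 30 min.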

Which inhibition does the source give for `CC(C)(C)OC(=O)N1CCC(CCNc2ncnc3c2ncn3[C@@H]2O[C@H](CO)[C@@H](O)[C@H]2O)CC1` here?
Its inhibition is “inactive”.

With `OC[C@H]1O[C@@H](n2cnc3c(NCCCc4ccc(O)cc4)ncnc32)[C@H](O)[C@@H]1O` as the molecule, how does the inhibition read?
Its inhibition is “inactive”.

With `CC(C)(C)OC(=O)N1CCC(CCCNc2ncnc3c2ncn3[C@@H]2O[C@H](CO)[C@@H](O)[C@H]2O)CC1` as the molecule, how does the inhibition read?
Its inhibition is “inactive”.

Molecular target: Protein arginine N-methyltransferase 1 (Homo sapiens) (UniProt Q99873)
Sequence (Q99873 whole entry, looked up): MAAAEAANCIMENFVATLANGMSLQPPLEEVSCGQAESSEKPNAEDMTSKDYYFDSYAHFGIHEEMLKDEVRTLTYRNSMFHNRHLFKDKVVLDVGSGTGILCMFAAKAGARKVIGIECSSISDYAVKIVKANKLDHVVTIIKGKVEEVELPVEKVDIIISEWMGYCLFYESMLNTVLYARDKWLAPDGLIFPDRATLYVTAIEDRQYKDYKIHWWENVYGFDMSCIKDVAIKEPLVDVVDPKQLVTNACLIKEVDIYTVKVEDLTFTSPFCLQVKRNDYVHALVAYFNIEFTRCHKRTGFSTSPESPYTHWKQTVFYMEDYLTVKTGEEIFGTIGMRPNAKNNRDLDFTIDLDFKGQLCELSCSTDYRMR
Test: Inhibition of PRMT1 (unknown origin) using histone H4 as substrate and 3H-SAM as cosubstrate at 10 uM pretreated with compound for 20 mins in presence of histone H4 followed by cosubstrate addition and measured after 1 hr
Conditions: time 80.0 min
In short: as §1

For `CC(C)(C)OC(=O)N1CCC(CCNc2ncnc3c2ncn3[C@@H]2O[C@H](CO)[C@@H](O)[C@H]2O)CC1`, which inhibition is on record?
The inhibition was “inactive”.

Which inhibition does the source give for `OC[C@H]1O[C@@H](n2cnc3c(NCCCc4ccc(O)cc4)ncnc32)[C@H](O)[C@@H]1O` here?
The inhibition was “inactive”.

With `CC(C)(C)OC(=O)N1CCC(CCCNc2ncnc3c2ncn3[C@@H]2O[C@H](CO)[C@@H](O)[C@H]2O)CC1` as the molecule, how does the inhibition read?
Its inhibition is “inactive”.
